Most compounds without a hit are left out; they make up all but 3.1% or so of the library.
Cneo AK release: causes C. neoformans cell lysis; adenylate kinase release luminescence, 4 h; normalised: neutral wells 0, clomiphene wells 100; lysis activity, % at 15 µM; actives 0.2% (n = 360,000);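 active = mean lysis activity across replicates of at least 80%, whatever share of replicates individually reach that level; inactive = mean lysis activity below 80%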
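Assay system: log-phase C. neoformans yeast / Quantity: yeast cell density of 5 × 10^6 cells/mL / Medium: fresh YPD growth medium / Compound: single dose / Timing: static 4 h at 37 °C with compound, 1 h detection / Measured by: adenylate kinase release luminescence / Read-out: lysis from increased AK signal / Benchmarks: Clomiphene as positive lysis control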
INS-1E GSIS act: primary screen for activators of insulin secretion dependent on glucose, INS-1E cells, GLuc reporter luminescence; actives 0.61% (n = 370,000); activation, % at 16.6 µM; INS-1E GLuc reporter insulin secretion, 2-3 h;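 active = lowest replicate activation of at least 40%, so every replicate reaches that level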
miR-122 sensor: inhibitors of miR-122 in Huh7 cells; Huh7 miR-122 Renilla luciferase sensor, 48 h; neutral wells = 0, positive control = 100; actives 0.3% (n = 340,000); AID 602342; activation (reporter increase), % at 12.5 µM;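 active = mean replicate activation score at least 90 and every replicate individually at or above 90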;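 note: higher luciferase means less miR-122 activity so hits act as miR-122 inhibitors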
HIV Env fusion: inhibitors of HIV Env-mediated cell fusion; actives 1.1% (n = 360,000); inhibition, % at 12.3 µM; AID 651610; HeLa-JRFL Env/CEM21 cell fusion, luciferase;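 active = mean replicate inhibition score of at least 50 and every replicate individually at or above 50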
F508del corr: CFTR F508del correction in bronchial cells. CFBE cells, YFP halide quenching; stimulated with forskolin plus potentiator P3; % fluorescence drop versus neutral controls. activity (quench increase), % at 7.58 µM. actives 0.36% (n = 350,000). AID 720511;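 active = mean added fluorescence quench of at least 8% versus neutral control, with both replicates also reaching 8%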;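 note: cells transiently co-express mutant CFTR-F508del with the halide-sensitive YFP; corrector assay measuring rescue of mutant channel to the surface after 24 h compound exposure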
Ecoli rRNA inh: selective bacterial rRNA inhibition in E. coli; actives 1.6% (n = 350,000); GFP signal change (wild-type ribosome), % (no concentration beside the values); E. coli WT GFP vs humanized-ribosome RFP mutants, fluorescence, 24 h; stronger effect = lower value; DMSO median 0, no signal -100;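 active = significant combined selectivity score with lowered wild-type GFP, culture density cut under 30%, mutant RFP and density less affected; inactive = any of these conditions unmet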
A number is an active result; . = inactive; ? = inconclusive; / = no result given; [ ] = another dose, or the depositor's remark.

SMILES | Cneo AK release | INS-1E GSIS act | miR-122 sensor | HIV Env fusion | F508del corr | Ecoli rRNA inh
O=C(Nc1cccc(C(F)(F)F)c1)c1ccc(Cn2cc(Br)cn2)o1 | . | / | . | 79 | / | /
C[C@@H]1CCCCO[C@@H](CN(C)Cc2ccc(C(=O)Nc3ccccc3N)cc2)[C@@H](C)CN([C@H](C)CO)C(=O)c2cc(NS(=O)(=O)c3cn(C)cn3)ccc2O1 | / | . | / | / | . | .
COc1ccc(-n2cc(-c3ccc(C)cc3)[n+]3c2SCC3)cc1 | / | . | / | 118 | / | /
Nn1c(C2CCCCC2)nc2ccccc2c1=O | . | 50 | . | . | . | .
COc1ccc([C@@H]2[C@@H]3C(=O)N(C(C)(C)C)C(=O)[C@@H]3[C@]3(C)C(=O)N(c4ccccc4)C(=O)N23)cc1 | . | . | / | . | . | .
c1cc(-c2nnc3sc(C4CCCCC4)nn23)ccn1 | . | / | . | 63 | / | /
CCC(=O)Nc1ccc2c(c1)OC[C@@H](C)N(C(=O)CN(C)C)C[C@@H](C)[C@@H](OC)CN(C)C2=O | . | . | . | . | . | .
Oc1[nH]c2ccc(Br)cc2c1N=NC(=S)Nc1ccc(F)cc1 | . | . | / | . | ? | .
CN(C[C@@H](CC1CCCCC1)N(C[C@H](Cc1ccccc1)N(CCc1ccccc1)N=O)N=O)N=O | . | . | / | 84 | . | .
Cc1c(-n2c(SCC(C)C)nc3ccccc3c2=O)c(=O)n(-c2ccccc2)n1C | . | . | / | . | . | -26.4
Cc1cc(C)c(C(=O)N2CCCC(Nc3ccc(F)cc3)C2)o1 (centres undefined) | . | . | / | . | . | .
CCCNC(=O)Nc1ccc2c(c1)C(=O)N(C)C[C@H](OC)[C@H](C)CN(Cc1cncnc1)[C@@H](C)CO2 | . | . | . | / | . | .
Cc1ccc(-c2nnc(SCC(=O)Nc3ccccc3F)o2)cc1 | . | . | / | 66 | . | .
NS(=O)(=O)c1ccc(NC(=O)c2ccc(S(=O)(=O)N3CCCCCC3)cc2)cc1 | . | . | . | / | . | -19.8
COc1ccc2c3c(n(C)c2c1)[C@@H](CO)N(C(=O)C1CCOCC1)CC31CN(C)C1 | / | . | / | / | . | .
O=C(Nc1cccc(O)c1)c1cc(-c2ccccc2Cl)on1 | . | . | / | . | . | -25
CO[C@H]1CN(C)C(=O)c2cc(NC(=O)NC(C)C)ccc2OC[C@@H](C)N(CCC(F)(F)F)C[C@@H]1C | . | . | . | . | . | .
CC(C)[C@H]1COCc2cn(nn2)CCC[C@H](C)C(=O)N1 | / | . | / | / | / | .
CC(C)c1ccccc1-n1c(SCC(=O)N2CCc3ccccc3C2)nc2ccccc2c1=O | . | . | / | 60 | . | .
CO[C@H]1CN(C)C(=O)c2ccc(NC(=O)Nc3ccc(Cl)cc3)cc2OC[C@@H](C)N(C(=O)Nc2c(C)noc2C)C[C@@H]1C | . | . | / | / | . | .
C=C(C)Cn1c(CCn2c3ccccc3c3ccccc32)n[nH]c1=S | / | / | / | . | / | /
CC(C)(C)NS(=O)(=O)c1cc2c3c(c1)CCN3C(=O)CC2 | . | . | . | . | . | .
CCOC(=O)c1ccc(NC(=O)CC2S/C(=N/N=C/c3c[nH]c4ccccc34)NC2=O)cc1 (centres undefined) | / | . | / | . | / | /
S=C(c1ccc(-c2ccc(Br)cc2)o1)N1CCCCC1 | . | . | . | . | . | .
CC(C)COP(=O)(c1ccc(N(C)C)cc1)C(O)c1ccc(Br)cc1 (centres undefined) | / | / | / | 56 | . | .
SMILES | Cneo AK release | INS-1E GSIS act | miR-122 sensor | HIV Env fusion | F508del corr | Ecoli rRNA inh
O=C(Nc1ccccc1N1CCN(C(=O)c2ccccc2)CC1)c1ccc(Br)o1 | . | . | . | 69 | . | .
O=C(Nc1ccccc1N1CCOCC1)C1=NN(c2ccccc2)C(=O)CC1 | . | 50 | . | . | . | .
O=C(C[C@@H]1C[C@H]2c3cc(NC(=O)c4cccnc4)ccc3O[C@H]2[C@@H](CO)O1)NCCN1CCCCC1 | . | . | . | . | . | .
N=c1c2c(n(Cc3ccccc3)c3c1CCC3)CCC2 | . | . | . | / | / | /
CN(C)CCNC(=O)c1cccc(-c2cc(NC=O)c3ncc(-c4cccc(C(F)(F)F)c4)n3c2)c1 | . | 124 | . | . | . | .
Fc1ccc(CN2CCN(C(c3ccccc3)c3ccccc3)CC2)cc1 | . | . | . | . | . | .
CC(=O)N(C)C[C@@H]1Oc2cc(C#Cc3cccc(F)c3)ccc2S(=O)(=O)N([C@H](C)CO)C[C@H]1C | . | . | . | . | . | .
C=CCOc1cccc(C(=O)N2CCC(CCC(=O)NC3CC3)CC2)c1 | . | 54 | / | . | . | .
Cn1c(=O)c(C(=O)NNC(=O)c2cccc(Cl)c2)c(O)c2ccccc21 | . | 545 | . | . | . | .
CCCNC(=O)N(C)C[C@@H]1Oc2ncc(C3=CCCC3)cc2C(=O)N([C@@H](C)CO)C[C@@H]1C | . | . | . | . | . | .
Cc1cc(C)cc(NS(=O)(=O)c2ccc3c(c2)C(C)(C)C(=O)N3C)c1 | . | . | 107 | . | . | .
C[C@@H]1CN([C@H](C)CO)C(=O)c2cccc(NC(=O)C3CCOCC3)c2O[C@H]1CN(C)Cc1ccc(Oc2ccccc2)cc1 | . | . | . | . | . | .
CCOc1ccc(N(C)S(=O)(=O)c2ccc(C)c(C(=O)OCC(=O)c3c[nH]c4ccccc34)c2)cc1 | / | . | / | 58.2 | . | .
Cc1noc(C)c1NC(=O)Nc1ccc2c(c1)C(=O)N([C@H](C)CO)C[C@@H](C)[C@H](CN(C)C(=O)Nc1ccc(F)cc1)OCCCC[C@@H](C)O2 | 98.5 | . | . | . | . | .
CCC(=O)N1[C@H](CO)[C@@H]2c3ccccc3N(C(=O)c3cnccn3)C[C@@H]21 | . | . | . | / | . | .
Cc1ccccc1Nc1cccc2nonc12 | . | . | . | . | / | -40
CC(Oc1ccc2c(-c3ccccc3)cc(=O)oc2c1)C(=O)N[C@H](Cc1c[nH]c2ccccc12)C(=O)O (some centres undefined) | . | . | . | / | . | -24
C[C@H](NC(=O)C[C@H]1CC[C@@H](NC(=O)Cc2ccccn2)[C@@H](CO)O1)c1ccccc1 | 96 | . | . | . | . | .
CCC(=O)Nc1ccc2c(c1)C(=O)N(C)C[C@@H](OC)[C@@H](C)CN(Cc1cncnc1)[C@@H](C)CO2 | / | . | . | / | . | .
O=C(OCc1c(-c2ccccc2)ncc2ccccc12)c1cccs1 | . | 54.9 | / | . | . | -20.6
CC(C)NC(=O)Nc1ccc2c(c1)C(=O)N([C@H](C)CO)C[C@H](C)[C@@H](CN(C)C(=O)c1ccccc1)OCCCC[C@@H](C)O2 | . | . | . | . | . | .
COc1cc(C)c(C(C)C)cc1S(=O)(=O)NC1CC(C)(C)NC(C)(C)C1 | . | . | 127.5 | . | . | .

Bioassay records (PubChem)
